This note sets out measurements from ChEMBL document CHEMBL1139798, “Synthesis of chlorogenic acid derivatives with promising antifungal activity” (Bioorg Med Chem, 2007).

For one data set, the system named is Candida albicans. Description: Antifungal activity against Candida albicans ATCC 90028 after 18 to 24 hrs. The class given is functional. The essentials:
(§1)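 Broth dilution following NCCLS guidelines. Final compound concentrations ran from 0.12 to 64. MIC was taken as the lowest concentration giving 80% inhibition of growth relative to the drug-free control.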

The test system of another data set is Cryptococcus neoformans. As to the kind of experiment: Antifungal activity against Cryptococcus neoformans ATCC 32045 after 48 to 72 hrs. The class given is functional. The essentials: as §1
Another data set concerns Aspergillus fumigatus. Description: Antifungal activity against Aspergillus fumigatus ATCC 13073 after 48 hrs. It is filed as functional. The settings on record: ATCC 13073, 48 h. An outline of the steps: as §1
Data set [1] in a line: Lethality in brine shrimp at 100 ug/ml. The following applies: artemia, in vivo; read-out: Activity. It is filed as organism-based.
The test system of a further data set is Pichia kudriavzevii. Description: Antifungal activity against Candida krusei ATCC 6258. It is filed as functional.

Molecules are shown by their SMILES. Converted amounts (≈) assume the structure as drawn. Bounds are passed on as bounds.

A word on the MIC: it is the lowest concentration found to suppress growth. A low value points to greater potency.

Regarding `CCCCCCCCOc1ccc(NC(=O)C(CCCNC(=O)OC(C)(C)C)NC(=O)[C@]2(O)C[C@@H](O)[C@@H](O)[C@H](OC(=O)CCc3ccc(O)c(O)c3)C2)cc1` (stereo not given in full), the MIC against Candida albicans is over 64 µg/mL; against Cryptococcus neoformans it was 4 µg/mL (≈ 5.17 µM); against Aspergillus fumigatus, over 64 µg/mL. Moreover, the mortality at 100 ug/ml in data set [1] stood at 21.1%.
As for `CCCCCCCCOc1ccc(NC(=O)C(CCCN)NC(=O)[C@]2(O)C[C@@H](O)[C@@H](O)[C@H](OC(=O)CCc3ccc(O)c(O)c3)C2)cc1` (stereo not given in full), the MIC is 16 µg/mL (≈ 23.7 µM) against Candida albicans, 8 µg/mL (≈ 11.9 µM) against Cryptococcus neoformans and 64 µg/mL (≈ 95 µM) in the data set with Aspergillus fumigatus. The mortality at 100 ug/ml in data set [1] is 10.5%.
In the case of `CCCCCCCCOc1ccc(NC(=O)C(CCCNC(=O)OC(C)(C)C)NC(=O)[C@@]2(O)C[C@@H](OC(=O)/C=C/c3ccc(O)cc3)[C@@H]3OC(C)(C)O[C@@H]3C2)cc1` (stereo not given in full), the MIC against Candida albicans, in the data set with Cryptococcus neoformans and in the data set on Aspergillus fumigatus was over 64 µg/mL throughout. In addition, in data set [1], the mortality at 100 ug/ml came to 0%.
As to `CCCCCCCCOc1ccc(NC(=O)C(CCCNC(=O)OC(C)(C)C)NC(=O)[C@]2(O)C[C@@H](O)[C@@H](O)[C@H](OC(=O)/C=C/c3ccc(O)cc3)C2)cc1` (stereo not given in full), the MIC with Candida albicans, with Cryptococcus neoformans and in the data set with Aspergillus fumigatus was over 64 µg/mL throughout. Further, the mortality at 100 ug/ml in data set [1] stood at 31.6%.
`CCCCCCCCOc1ccc(NC(=O)[C@@]2(O)C[C@@H](OC(=O)/C=C/c3ccc(O)c(O)c3)[C@@H]3OC(C)(C)O[C@@H]3C2)cc1`: the MIC with Candida albicans was 16 µg/mL (≈ 26.8 µM); in the data set with Cryptococcus neoformans it was 2 µg/mL (≈ 3.35 µM); in the data set on Aspergillus fumigatus, over 64 µg/mL. Also, the mortality at 100 ug/ml in data set [1] came to 100%.
For the compound `CCCCCCCCOc1ccc(NC(=O)C(NC(=O)[C@@]2(O)C[C@@H](OC(=O)/C=C/c3ccc(O)c(O)c3)[C@@H]3OC(C)(C)O[C@@H]3C2)C(C)OC(C)(C)C)cc1` (stereo not given in full), the results for the MIC with Candida albicans, against Cryptococcus neoformans and against Aspergillus fumigatus were 32 µg/mL (≈ 42.4 µM), 4 µg/mL (≈ 5.3 µM) and over 64 µg/mL, respectively. The mortality at 100 ug/ml in data set [1] turned out to be 6.2%.
As for `CCCCCCCCOc1ccc(NC(=O)C(CC(=O)OC(C)(C)C)NC(=O)[C@]2(O)C[C@@H](O)[C@@H](O)[C@H](OC(=O)/C=C/c3ccc(O)c(O)c3)C2)cc1` (stereo not given in full), the figures for the MIC with Candida albicans, against Cryptococcus neoformans and with Aspergillus fumigatus were 2 µg/mL (≈ 2.74 µM), 2 µg/mL (≈ 2.74 µM) and over 64 µg/mL, respectively. In addition, the mortality at 100 ug/ml in data set [1] came to 37.5%.
For the compound `CCCCCCCCOc1ccc(NC(=O)C(COC(C)(C)C)NC(=O)[C@]2(O)C[C@@H](O)[C@@H](O)[C@H](OC(=O)/C=C/c3ccc(O)c(O)c3)C2)cc1` (stereo not given in full), the figures for the MIC in the data set with Candida albicans, against Cryptococcus neoformans and with Aspergillus fumigatus were 4 µg/mL (≈ 5.71 µM), 2 µg/mL (≈ 2.85 µM) and over 64 µg/mL, respectively. In addition, the mortality at 100 ug/ml in data set [1] was determined as 31.1%.
For `CCCCCCCCOc1ccc(NC(=O)C(CCCNC(=O)OC(C)(C)C)NC(=O)[C@]2(O)C[C@@H](O)[C@@H](O)[C@H](OC(=O)/C=C/c3ccc(O)c(O)c3)C2)cc1` (stereo not given in full), the MIC is 2 µg/mL (≈ 2.59 µM) with Candida albicans, 1 µg/mL (≈ 1.3 µM) with Cryptococcus neoformans and over 64 µg/mL with Aspergillus fumigatus. In data set [1], the mortality at 100 ug/ml came out at 25%.
On to `CCCCCCCCOc1ccc(NC(=O)C(CCCN)NC(=O)[C@]2(O)C[C@@H](O)[C@@H](O)[C@H](OC(=O)/C=C/c3ccc(O)cc3)C2)cc1` (stereo not given in full), for which the MIC in the data set with Candida albicans amounted to 8 µg/mL (≈ 12.2 µM); against Cryptococcus neoformans, 4 µg/mL (≈ 6.1 µM); in the data set on Aspergillus fumigatus, 32 µg/mL (≈ 48.8 µM). Also, in data set [1], the mortality at 100 ug/ml was 100%.
Turning to `CCCCCCCCOc1ccc(NC(=O)C(CC(=O)OC(C)(C)C)NC(=O)[C@@]2(O)C[C@@H](OC(=O)/C=C/c3ccc(O)c(O)c3)[C@@H]3OC(C)(C)O[C@@H]3C2)cc1` (stereo not given in full), the values for the MIC in the data set on Candida albicans, in the data set with Cryptococcus neoformans and against Aspergillus fumigatus were over 64 µg/mL, 2 µg/mL (≈ 2.6 µM) and over 64 µg/mL, respectively. Also, the mortality at 100 ug/ml in data set [1] was found to be 56.2%.
For the compound `CCCCCCCCOc1ccc(NC(=O)C(CCCNC(=O)OC(C)(C)C)NC(=O)[C@@]2(O)C[C@@H](OC(=O)/C=C/c3ccc(O)c(O)c3)[C@@H]3OC(C)(C)O[C@@H]3C2)cc1` (stereo not given in full), the MIC was over 64 µg/mL in the data set with Candida albicans, 2 µg/mL (≈ 2.46 µM) in the data set with Cryptococcus neoformans and over 64 µg/mL in the data set on Aspergillus fumigatus. For the same compound, the mortality at 100 ug/ml in data set [1] was determined as 12.5%.
In the case of `CCCCCCCCOc1ccc(NC(=O)C(NC(=O)[C@]2(O)C[C@@H](O)[C@@H](O)[C@H](OC(=O)/C=C/c3ccc(O)c(O)c3)C2)C(C)O)cc1` (stereo not given in full), the MIC was 8 µg/mL (≈ 12.1 µM) against Candida albicans, 2 µg/mL (≈ 3.04 µM) against Pichia kudriavzevii, 2 µg/mL (≈ 3.04 µM) with Cryptococcus neoformans and over 64 µg/mL with Aspergillus fumigatus. Also, the mortality at 100 ug/ml in data set [1] worked out at 12.5%.
As for `CCCCCCCCOc1ccc(NC(=O)C(CCCN)NC(=O)[C@]2(O)C[C@@H](O)[C@@H](O)[C@H](OC(=O)/C=C/c3ccc(O)c(O)c3)C2)cc1` (stereo not given in full), the MIC against Candida albicans stood at 4 µg/mL (≈ 5.95 µM); in the data set with Cryptococcus neoformans, 1 µg/mL (≈ 1.49 µM); against Aspergillus fumigatus, 16 µg/mL (≈ 23.8 µM). Also, in data set [1], the mortality at 100 ug/ml is 37.5%.
As for `CCCCCCCCOc1ccc(NC(=O)C(CO)NC(=O)[C@]2(O)C[C@@H](O)[C@@H](O)[C@H](OC(=O)/C=C/c3ccc(O)c(O)c3)C2)cc1` (stereo not given in full), the values for the MIC against Candida albicans, against Cryptococcus neoformans and in the data set with Aspergillus fumigatus were over 64 µg/mL, 4 µg/mL (≈ 6.2 µM) and over 64 µg/mL, respectively. In data set [1], the mortality at 100 ug/ml came to 18.8%.
In the case of `CCCCCCCCOc1ccc(NC(=O)C(NC(=O)[C@]2(O)C[C@@H](O)[C@@H](O)[C@H](OC(=O)/C=C/c3ccc(O)c(O)c3)C2)C(C)OC(C)(C)C)cc1` (stereo not given in full), the MIC was 2 µg/mL (≈ 2.8 µM) against Candida albicans, 2 µg/mL (≈ 2.8 µM) against Pichia kudriavzevii, 1 µg/mL (≈ 1.4 µM) with Cryptococcus neoformans and over 64 µg/mL in the data set with Aspergillus fumigatus. The mortality at 100 ug/ml in data set [1] worked out at 50%.
For the compound `CCCCCCCCOc1ccc(NC(=O)C(CC(=O)O)NC(=O)[C@]2(O)C[C@@H](O)[C@@H](O)[C@H](OC(=O)/C=C/c3ccc(O)c(O)c3)C2)cc1` (stereo not given in full), the MIC was 64 µg/mL (≈ 95.1 µM) against Candida albicans, 16 µg/mL (≈ 23.8 µM) in the data set with Cryptococcus neoformans and over 64 µg/mL against Aspergillus fumigatus. Further, in data set [1], the mortality at 100 ug/ml worked out at 6.3%.
`CCCCCCCCOc1ccc(NC(=O)C(COC(C)(C)C)NC(=O)[C@@]2(O)C[C@@H](OC(=O)/C=C/c3ccc(O)c(O)c3)[C@@H]3OC(C)(C)O[C@@H]3C2)cc1` (stereo not given in full): the MIC was 32 µg/mL (≈ 43.2 µM) with Candida albicans, 2 µg/mL (≈ 2.7 µM) in the data set on Cryptococcus neoformans and over 64 µg/mL against Aspergillus fumigatus. Besides, the mortality at 100 ug/ml in data set [1] was 31.3%.
The like results for `CCCCCCCCOc1ccc(NC(=O)[C@]2(O)C[C@@H](O)[C@@H](O)[C@H](OC(=O)/C=C/c3ccc(O)c(O)c3)C2)cc1` were, in that order, 8 µg/mL (≈ 14.3 µM), 2 µg/mL (≈ 3.59 µM), over 64 µg/mL and 50%.
As to `C[C@@H]1[C@H](O)[C@@H](C)/C=C/C=C/C=C/C=C/C=C/C=C/C=C/[C@H](O[C@@H]2O[C@H](C)[C@@H](O)[C@H](N)[C@@H]2O)C[C@@H]2O[C@](O)(C[C@@H](O)C[C@@H](O)[C@H](O)CC[C@@H](O)C[C@@H](O)CC(=O)O[C@H]1C)C[C@H](O)[C@H]2C(=O)O` [AMPHOTERICIN B], in the data set with Candida albicans, the MIC turned out to be 0.5 µg/mL (≈ 0.541 µM).
As for `O=C(/C=C/c1ccc(O)c(O)c1)O[C@@H]1C[C@](O)(C(=O)O)C[C@@H](O)[C@H]1O` [CHLOROGENIC ACID], the MIC with Candida albicans and against Pichia kudriavzevii was over 64 µg/mL in each case. Besides, in data set [1], the mortality at 100 ug/ml amounted to 100%.
In the case of `OC(Cn1cncn1)(Cn1cncn1)c1ccc(F)cc1F` [FLUCONAZOLE], the MIC is 0.25 µg/mL (≈ 0.816 µM) in the data set on Candida albicans, 0.5 µg/mL (≈ 1.63 µM) against Cryptococcus neoformans and over 64 µg/mL in the data set on Aspergillus fumigatus.
